# Data from the RNAGym collection of RNA variant scans (doi:10.1002/anie.201605470).
# B1: Osa-1-4 twister ribozyme (parent)
# chain: CCGCCUAACACUGCCAAUGCCGGUCCCAAGCCCGGAUAAAAGUGGAGGGGGCGG
# Variants of: B1
# Test: self-cleavage, relative activity (ratio to wild type); higher = more cleavage; co-transcriptional
# Method in brief: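 The 48 positions downstream of the cleavage site in a 54-nucleotide Oryza sativa twister ribozyme template were synthesised at 97 % wild-type base and 1 % of each other base. The template was transcribed in vitro at 37 °C for 2 h, with self-cleavage allowed during transcription. Reads with or without upstream sequence after deep sequencing marked cleavage status, and relative activity is fraction cleaved normalised to wild type.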
row,Variant,self-cleavage
1,G51U U43C,0.11
2,G51U U43G,0.08
3,C52A,1.02
4,C52A C9A,0.55
5,C52A C9G,0.8
6,C52A C9U,0.82
7,C52A G13A,0.08
8,C52A G13C,0.04
9,C52A G13U,0.03
10,C52A G19A,0.42
11,C52A G19C,0.08
12,C52A G19U,0.2
13,C52A G22A,0.71
14,C52A G22C,0.07
15,C52A G22U,0.17
16,C52A G23A,0.17
17,C52A G23C,0.06
18,C52A G23U,0.09
19,C52A G30A,0.04
20,C52A G30C,0.06
21,C52A G30U,0.04
22,C52A G34A,0.65
23,C52A G34C,0.21
24,C52A G34U,0.39
25,C52A G35A,0.8

row,Variant,self-cleavage
1,C52A G35C,0.22
2,C52A G35U,0.81
3,C52A G42A,0.68
4,C52A G42C,0.16
5,C52A G42U,0.11
6,C52A G44A,0.98
7,C52A G44C,0.96
8,C52A G44U,0.93
9,C52A G45A,0.26
10,C52A G45C,0.07
11,C52A G45U,0.1
12,C52A G47A,0.22
13,C52A G47C,0.1
14,C52A G47U,0.21
15,C52A G48A,0.14
16,C52A G48C,0.1
17,C52A G48U,0.07
18,C52A G49A,0.21
19,C52A G49C,0.08
20,C52A G49U,0.1
21,C52A G50A,0.69
22,C52A G50C,0.14
23,C52A G50U,0.25
24,C52A G51A,0.9
25,C52A G51C,0.43

row,Variant,self-cleavage
1,C52A G51U,0.48
2,C52A G53A,0.92
3,C52A G53C,0.5
4,C52A G53U,0.8
5,C52A G54A,0.69
6,C52A G54C,0.87
7,C52A G54U,0.89
8,C52A U12A,0.71
9,C52A U12C,0.48
10,C52A U12G,0.18
11,C52A U18A,0.93
12,C52A U18C,0.93
13,C52A U18G,0.82
14,C52A U24A,0.14
15,C52A U24C,0.18
16,C52A U24G,0.04
17,C52A U37A,0.9
18,C52A U37C,1.02
19,C52A U37G,1.06
20,C52A U43A,0.85
21,C52A U43C,0.5
22,C52A U43G,0.37
23,C52G,1.01
24,C52G C9A,0.57
25,C52G C9G,0.86

row,Variant,self-cleavage
1,C52G C9U,0.85
2,C52G G13A,0.12
3,C52G G13C,0.07
4,C52G G13U,0.06
5,C52G G19A,0.55
6,C52G G19C,0.14
7,C52G G19U,0.27
8,C52G G22A,0.75
9,C52G G22C,0.09
10,C52G G22U,0.35
11,C52G G23A,0.28
12,C52G G23C,0.09
13,C52G G23U,0.14
14,C52G G30A,0.06
15,C52G G30C,0.07
16,C52G G30U,0.05
17,C52G G34A,0.77
18,C52G G34C,0.17
19,C52G G34U,0.42
20,C52G G35A,0.84
21,C52G G35C,0.36
22,C52G G35U,0.91
23,C52G G42A,0.75
24,C52G G42C,0.22
25,C52G G42U,0.14

row,Variant,self-cleavage
1,C52G G44A,0.98
2,C52G G44C,0.9
3,C52G G44U,0.9
4,C52G G45A,0.27
5,C52G G45C,0.1
6,C52G G45U,0.14
7,C52G G47A,0.28
8,C52G G47C,0.11
9,C52G G47U,0.29
10,C52G G48A,0.13
11,C52G G48C,0.1
12,C52G G48U,0.09
13,C52G G49A,0.2
14,C52G G49C,0.07
15,C52G G49U,0.13
16,C52G G50A,0.85
17,C52G G50C,0.09
18,C52G G50U,0.24
19,C52G G51A,0.84
20,C52G G51C,0.41
21,C52G G51U,0.48
22,C52G G53A,0.57
23,C52G G53C,0.24
24,C52G G53U,0.44
25,C52G G54A,0.81

row,Variant,self-cleavage
1,C52G G54C,0.91
2,C52G G54U,0.97
3,C52G U12A,0.85
4,C52G U12C,0.58
5,C52G U12G,0.32
6,C52G U18A,0.91
7,C52G U18C,0.93
8,C52G U18G,0.86
9,C52G U24A,0.23
10,C52G U24C,0.22
11,C52G U24G,0.06
12,C52G U37A,0.81
13,C52G U37C,1.05
14,C52G U37G,1.02
15,C52G U43A,0.9
16,C52G U43C,0.55
17,C52G U43G,0.65
18,C52U,1.03
19,C52U C9A,0.62
20,C52U C9G,0.95
21,C52U C9U,0.87
22,C52U G13A,0.14
23,C52U G13C,0.01
24,C52U G13U,0.05
25,C52U G19A,0.93

row,Variant,self-cleavage
1,C52U G19C,0.18
2,C52U G19U,0.48
3,C52U G22A,0.91
4,C52U G22C,0.17
5,C52U G22U,0.88
6,C52U G23A,0.68
7,C52U G23C,0.06
8,C52U G23U,0.25
9,C52U G30A,0.04
10,C52U G30C,0.04
11,C52U G30U,0.04
12,C52U G34A,0.93
13,C52U G34C,0.65
14,C52U G34U,0.85
15,C52U G35A,0.96
16,C52U G35C,0.63
17,C52U G35U,0.99
18,C52U G42A,0.91
19,C52U G42C,0.39
20,C52U G42U,0.13
21,C52U G44A,1
22,C52U G44C,1.05
23,C52U G44U,1.02
24,C52U G45A,0.54
25,C52U G45C,0.07

row,Variant,self-cleavage
1,C52U G45U,0.17
2,C52U G47A,0.45
3,C52U G47C,0.12
4,C52U G47U,0.4
5,C52U G48A,0.15
6,C52U G48C,0.11
7,C52U G48U,0.11
8,C52U G49A,0.21
9,C52U G49C,0.07
10,C52U G49U,0.15
11,C52U G50A,0.97
12,C52U G50C,0.57
13,C52U G50U,0.98
14,C52U G51A,0.88
15,C52U G51C,0.13
16,C52U G51U,0.54
17,C52U G53A,1
18,C52U G53C,0.17
19,C52U G53U,0.9
20,C52U G54A,0.98
21,C52U G54C,0.94
22,C52U G54U,1.03
23,C52U U12A,0.99
24,C52U U12C,0.65
25,C52U U12G,0.78

row,Variant,self-cleavage
1,C52U U18A,0.97
2,C52U U18C,1
3,C52U U18G,0.86
4,C52U U24A,0.33
5,C52U U24C,0.56
6,C52U U24G,0.03
7,C52U U37A,0.84
8,C52U U37C,1.07
9,C52U U37G,1.06
10,C52U U43A,1
11,C52U U43C,0.62
12,C52U U43G,0.88
13,G53A,0.93
14,G53A G54A,0.62
15,G53A G54C,0.66
16,G53A G54U,0.79
17,G53A U12A,0.28
18,G53A U12C,0.37
19,G53A U12G,0.18
20,G53A U18A,0.8
21,G53A U18C,0.83
22,G53A U18G,0.65
23,G53A U24A,0.09
24,G53A U24C,0.08
25,G53A U24G,0.03

row,Variant,self-cleavage
1,G53A U37A,0.57
2,G53A U37C,0.97
3,G53A U37G,0.97
4,G53A U43A,0.64
5,G53A U43C,0.43
6,G53A U43G,0.37
7,G53C,0.13
8,G53C G54A,0.1
9,G53C G54C,0.08
10,G53C G54U,0.25
11,G53C U12A,0.07
12,G53C U12C,0.05
13,G53C U12G,0.04
14,G53C U18A,0.09
15,G53C U18C,0.1
16,G53C U18G,0.14
17,G53C U24A,0.04
18,G53C U24C,0.03
19,G53C U24G,0.01
20,G53C U37A,0.06
21,G53C U37C,0.11
22,G53C U37G,0.15
23,G53C U43A,0.08
24,G53C U43C,0.07
25,G53C U43G,0.07

row,Variant,self-cleavage
1,G53U,0.56
2,G53U G54A,0.25
3,G53U G54C,0.14
4,G53U G54U,0.46
5,G53U U12A,0.12
6,G53U U12C,0.13
7,G53U U12G,0.07
8,G53U U18A,0.41
9,G53U U18C,0.3
10,G53U U18G,0.39
11,G53U U24A,0.06
12,G53U U24C,0.06
13,G53U U24G,0.03
14,G53U U37A,0.32
15,G53U U37C,0.55
16,G53U U37G,0.61
17,G53U U43A,0.2
18,G53U U43C,0.15
19,G53U U43G,0.13
20,G54A,1
21,G54A U12A,0.48
22,G54A U12C,0.56
23,G54A U12G,0.28
24,G54A U18A,0.88
25,G54A U18C,0.93

row,Variant,self-cleavage
1,G54A U18G,0.71
2,G54A U24A,0.13
3,G54A U24C,0.13
4,G54A U24G,0.03
5,G54A U37A,0.73
6,G54A U37C,0.98
7,G54A U37G,1
8,G54A U43A,0.84
9,G54A U43C,0.58
10,G54A U43G,0.69
11,G54C,1
12,G54C U12A,0.43
13,G54C U12C,0.57
14,G54C U12G,0.32
15,G54C U18A,0.85
16,G54C U18C,0.91
17,G54C U18G,0.77
18,G54C U24A,0.07
19,G54C U24C,0.11
20,G54C U24G,0.02
21,G54C U37A,0.71
22,G54C U37C,1.02
23,G54C U37G,1.03
24,G54C U43A,0.86
25,G54C U43C,0.6

row,Variant,self-cleavage
1,G54C U43G,0.76
2,G54U,1
3,G54U U12A,0.62
4,G54U U12C,0.67
5,G54U U12G,0.4
6,G54U U18A,0.9
7,G54U U18C,0.95
8,G54U U18G,0.73
9,G54U U24A,0.34
10,G54U U24C,0.23
11,G54U U24G,0.04
12,G54U U37A,0.73
13,G54U U37C,1.02
14,G54U U37G,0.98
15,G54U U43A,0.84
16,G54U U43C,0.7
17,G54U U43G,0.7
